Experimental data from ChEMBL document CHEMBL4680131, “Fangchinoline derivatives induce cell cycle arrest and apoptosis in human leukemia cell lines via suppression of the PI3K/AKT and MAPK signaling pathway” (Eur J Med Chem, 2020).
The source made the active and inactive calls. The calls are words filed in the database; no cut-off is given here.

Columns and labels:
[1] = test system: HEL; assay: Cytotoxicity against human HEL cells assessed as reduction in cell viability incubated for 48 hrs by MTT assay; assay type: functional, cell-based
Method in brief: (§1)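 MTT viability after 48 h exposure. Cells (1×10^4/well) were allowed 24 h at 37 °C before dosing. Leukemia lines were grown in RPMI and breast lines in high-glucose DMEM, each with 5% FBS under 5% CO2. MTT was added for 4 h, formazan dissolved in DMSO, and absorbance read at 490 nm. Triplicate wells; values averaged over at least 3 independent experiments.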

[2] = test system: K562; assay: Cytotoxicity against human K562 cells assessed as reduction in cell viability incubated for 48 hrs by MTT assay; assay type: functional, cell-based; details: K562, 48 h; method in brief: as §1
[3] = test system: MDA-MB-231; assay: Cytotoxicity against human MDA-MB-231 cells assessed as reduction in cell viability incubated for 48 hrs by MTT assay; assay type: functional, cell-based; details: MDA-MB-231, 48 h; method in brief: as §1
[4] = test system: MCF7; assay: Cytotoxicity against human MCF-7 cells assessed as reduction in cell viability incubated for 48 hrs by MTT assay; assay type: functional, cell-based; details: MCF7, 48 h; method in brief: as §1
[5] = test system: HEL; assay: Antiproliferative activity against human HEL cells assessed as reduction in cell viability incubated for 12 to 72 hrs by MTT assay; assay type: functional, cell-based; details: dose 0.5-2 µM, time 12-72 hrs
Method in brief: (§2)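 HEL cells were kept in RPMI with 5% FBS at 37 °C and 5% CO2. They were seeded at 1×10^4/well and given 24 h before dosing. Exposure ran 12, 24, 36, 48 or 72 h, then MTT was added for 4 h, formazan dissolved in DMSO, and absorbance read at 490 nm. Triplicate wells, repeated at least three times.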

[6] = test system: HEL; assay: Antiproliferative activity against human HEL cells assessed as reduction in cell viability at 0.5 to 2 uM by MTT assay; assay type: functional, cell-based; details: dose 0.5-2 µM, time 12.0 hrs, TDE = time-dependent effect; method in brief: as §2
[7] = test system: HEL; assay: Induction of cell cycle arrest in human HEL cells assessed as accumulation of cells at G0/G1 phase measured after 1 hrs by flow cytometry; assay type: functional, cell-based
Method in brief: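 HEL cells (2×10^5/well) were given DMSO or compound, then fixed in ice-cold 70% ethanol at 4 °C overnight and washed in PBS. Cells were stained 1 h at 37 °C in the dark with PBS containing 50 µg/mL PI and 100 µg/mL RNase. DNA content was analyzed by flow cytometry.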

[8] = test system: HEL; assay: Induction of cell cycle arrest in human HEL cells assessed as down regulation of cMyc incubated for 1 hr by Western blot analysis; assay type: functional, cell-based
Method in brief: (§3)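 HEL cells were lysed in RIPA after compound or DMSO treatment. Lysates were run on 10% SDS-PAGE, transferred to PVDF and blocked in 5% BSA for 1 h. Blots were probed overnight at 4 °C with antibodies to PARP, caspase-3, caspase-9, c-MYC or p21, then HRP secondary for 2 h, and detected by ECL. β-actin served as loading control.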

[9] = test system: HEL; assay: Induction of cell cycle arrest in human HEL cells assessed as up regulation of p21 incubated for 1 hr by Western blot analysis; assay type: functional, cell-based; method in brief: as §3
[10] = test system: HEL; assay: Induction of apoptosis in human HEL cells assessed as viable cells by Annexin-V/propidium iodide staining-based flow cytometric analysis (reference value: 96.62%); assay type: functional
[11] = test system: HEL; assay: Induction of apoptosis in human HEL cells assessed as early apoptotic cells by Annexin-V/propidium iodide staining-based flow cytometric analysis (reference value: 2.26%); assay type: functional
[12] = test system: HEL; assay: Induction of apoptosis in human HEL cells assessed as late apoptotic cells by Annexin-V/propidium iodide staining-based flow cytometric analysis (reference value: 0.76%); assay type: functional
[13] = test system: HEL; assay: Induction of apoptosis in human HEL cells assessed as necrotic cells by Annexin-V/propidium iodide staining-based flow cytometric analysis (reference value: 0.34%); assay type: functional
[14] = test system: HEL; assay: Induction of apoptosis in human HEL cells assessed as increase in PARP cleavage by Western blot analysis; assay type: functional, cell-based; method in brief: as §3
[15] = test system: HEL; assay: Induction of apoptosis in human HEL cells assessed as increase in caspase 3 cleavage by Western blot analysis; assay type: functional, cell-based; method in brief: as §3
[16] = test system: HEL; assay: Induction of apoptosis in human HEL cells assessed as increase in caspase 9 cleavage by Western blot analysis; assay type: functional, cell-based; method in brief: as §3
[17] = test system: HEL; assay: Inhibition of Akt in human HEL cells assessed as PI3K/AKT phosphorylation at 2.5 uM after 8 hrs by Western blot analysis; assay type: cell-based
Method in brief: (§4)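 HEL cells were treated with 2.5 µM for 8 h, with DMSO as control. RIPA lysates were run on 10% SDS-PAGE and transferred to PVDF. Blots were blocked in 5% BSA, incubated overnight at 4 °C with antibodies to total and phospho Akt, ERK and JNK, then HRP secondary, and detected by ECL. Bands were normalized to β-actin; means ± SD of triplicates in three independent runs; t-test.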

[18] = test system: HEL; assay: Inhibition of ERK phosphorylation in human HEL cells at 2.5 uM after 8 hrs by Western blot analysis; assay type: cell-based; method in brief: as §4
[19] = Inhibition of AKT (unknown origin) by ELISA assay; design: species or system Homo sapiens
Method in brief: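 Akt kinase activity kit run per the manufacturer's protocol. Akt source was lysate of compound-treated human leukemia HEL cells, purified on a Mono Q anion-exchange column before the kinase measurement. HEL cells were grown in RPMI with 5% FBS at 37 °C and 5% CO2. The value is reported as an IC50.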

[20] = test system: HEL; assay: Potency index, ratio of fangchinoline IC50 to test compound IC50 for human HEL cells; assay type: functional
[21] = test system: MDA-MB-231; assay: Potency index, ratio of fangchinoline IC50 to test compound IC50 for human MDA-MB-231 cells; assay type: functional
[22] = test system: MCF7; assay: Potency index, ratio of fangchinoline IC50 to test compound IC50 for human MCF-7 cells; assay type: functional
[23] = test system: HEL; assay: Potency index, ratio of vincristine IC50 to test compound IC50 for human HEL cells; assay type: functional
[24] = test system: MDA-MB-231; assay: Potency index, ratio of vincristine IC50 to test compound IC50 for human MDA-MB-231 cells; assay type: functional
[25] = test system: MCF7; assay: Potency index, ratio of vincristine IC50 to test compound IC50 for human MCF-7 cells; assay type: functional
[26] = test system: HEL; assay: Induction of apoptosis in human HEL cells assessed as increase in JNK phosphorylation at 2.5 uM after 8 hrs by Western blot analysis; assay type: functional, cell-based; method in brief: as §4

In the case of `COc1ccc2cc1Oc1ccc(cc1)C[C@H]1c3cc(c(OC)cc3CCN1C)Oc1c(OC(=O)C3CCCS3)c(OC)cc3c1[C@H](C2)N(C)CC3` (stereo partly specified), the IC50 [1] is reported as 1.52 µM, the IC50 [2] is reported as 1.53 µM and the IC50 [3] is reported as 1.6 µM. The IC50 [4] was 4.01 µM, the Activity [5] was “Dose-dependent effect” and the Activity [6] was “Tde”. The Activity [7] was “Active”, the Activity [8] was “Active” and the Activity [9] was “Active”. It also gave an Activity [10] of 48.12%, an Activity [11] of 19.97% and an Activity [12] of 27.92%. For the same compound, the Activity [13] was 3.38%, the Activity [14] was “Active” and the Activity [15] was “Active”. For the same compound, the Activity [16] was “Active”, the inhibition [17] was “Active” and the inhibition [18] was “Active”. For the same compound, the IC50 [19] was 0.55 µM, the “Ratio IC50” value [20] was 15 and the “Ratio IC50” value [21] was 36. The “Ratio IC50” value [22] was 9, the “Ratio IC50” value [23] was 10 and the “Ratio IC50” value [24] was 10. For the same compound, the “Ratio IC50” value [25] was 10 and the Activity [26] was “Active”.
With `COc1ccc2cc1Oc1ccc(cc1)C[C@H]1c3cc(c(OC)cc3CCN1C)Oc1c(O)c(OC)cc3c1[C@H](C2)N(C)CC3` [FANGCHINOLINE] the IC50 [1] was 22.7 µM, the IC50 [2] was 5.94 µM and the IC50 [3] was 58.6 µM. The IC50 [4] was 17.4 µM and the IC50 [19] was > 20 µM.
In the case of `COc1ccc2cc1Oc1ccc(cc1)C[C@H]1c3cc(c(OC)cc3CCN1C)Oc1c(OC(=O)/C=C/c3ccccc3)c(OC)cc3c1[C@H](C2)N(C)CC3`, the IC50 [1] is reported as 10.2 µM, the IC50 [2] is reported as 9.43 µM and the IC50 [3] is reported as 7.9 µM. The IC50 [4] was 16.1 µM.
In the case of `COc1ccc2cc1Oc1ccc(cc1)C[C@H]1c3cc(c(OC)cc3CCN1C)Oc1c(OC)c(OC)cc3c1[C@H](C2)N(C)CC3` [FANCHININ], the IC50 [1] is reported as 19.7 µM, the IC50 [2] is reported as 6.43 µM and the IC50 [3] is reported as 18.4 µM. For the same compound, the IC50 [4] was 19.6 µM.
With `COc1ccc2cc1Oc1ccc(cc1)C[C@H]1c3cc(c(OC)cc3CCN1C)Oc1c(OC(=O)c3ccc(Br)cc3)c(OC)cc3c1[C@H](C2)N(C)CC3` the IC50 [1] was 2.31 µM, the IC50 [2] was 3.06 µM and the IC50 [3] was 5.58 µM. For the same compound, the IC50 [4] was 6.84 µM.
`COc1ccc2cc1Oc1ccc(cc1)C[C@H]1c3cc(c(OC)cc3CCN1C)Oc1c(OC(=O)C=C(C)C)c(OC)cc3c1[C@H](C2)N(C)CC3` showed an IC50 [1] of 5.16 µM, an IC50 [2] of 5.39 µM and an IC50 [3] of 10.3 µM. The IC50 [4] was > 100 µM.
`COc1ccc2cc1Oc1ccc(cc1)C[C@H]1c3cc(c(OC)cc3CCN1C)Oc1c(OC(=O)c3ccc(Cl)c(Cl)c3)c(OC)cc3c1[C@H](C2)N(C)CC3` gave an IC50 [1] of 4.56 µM, an IC50 [2] of 8.52 µM and an IC50 [3] of 18.3 µM. It also gave an IC50 [4] of 10.8 µM.
`COc1ccc2cc1Oc1ccc(cc1)C[C@H]1c3cc(c(OC)cc3CCN1C)Oc1c(OC(=O)c3ccc(Cl)cc3)c(OC)cc3c1[C@H](C2)N(C)CC3` showed an IC50 [1] of 2.81 µM, an IC50 [2] of 2.8 µM and an IC50 [3] of 7.55 µM. For the same compound, the IC50 [4] was 8.63 µM.
Compound `COc1ccc2cc1Oc1ccc(cc1)C[C@H]1c3cc(c(OC)cc3CCN1C)Oc1c(OC(=O)c3cccc(Cl)c3)c(OC)cc3c1[C@H](C2)N(C)CC3` has an IC50 [1] of 4.26 µM, an IC50 [2] of 3.79 µM and an IC50 [3] of 8.03 µM. The IC50 [4] was 4.42 µM.
In the case of `CC[C@]1(O)C[C@@H]2CN(CCc3c([nH]c4ccccc34)[C@@](C(=O)OC)(c3cc4c(cc3OC)N(C)[C@H]3[C@@](O)(C(=O)OC)[C@H](OC(C)=O)[C@]5(CC)C=CCN6CC[C@]43[C@@H]65)C2)C1` [VINBLASTINE], the IC50 [1] is reported as 16 µM, the IC50 [2] is reported as 9.49 µM and the IC50 [3] is reported as 17.7 µM. For the same compound, the IC50 [4] was 37.5 µM.
Work on `CCN(C)C(=O)Oc1c(OC)cc2c3c1Oc1cc4c(cc1OC)CCN(C)[C@H]4Cc1ccc(cc1)Oc1cc(ccc1OC)C[C@@H]3N(C)CC2` yielded an IC50 [1] of 3.46 µM, an IC50 [2] of 5.89 µM and an IC50 [3] of 9.89 µM. The IC50 [4] was 20.6 µM.
`COc1ccc2cc1Oc1ccc(cc1)C[C@H]1c3cc(c(OC)cc3CCN1C)Oc1c(OC(=O)N3CCCOC3)c(OC)cc3c1[C@H](C2)N(C)CC3` showed an IC50 [1] of 40.2 µM, an IC50 [2] of 15.9 µM and an IC50 [3] of 15.1 µM. The IC50 [4] was 25.2 µM.
